Source: ChEMBL document CHEMBL4038323, “Discovery and Kinetic Profiling of 7-Aryl-1,2,4-triazolo[4,3-a]pyridines: Positive Allosteric Modulators of the Metabotropic Glutamate Receptor 2” (J Med Chem, 2017)

Key:
[1] = target: T1, Metabotropic glutamate receptor 2 (Homo sapiens, UniProt Q14416); experiment: Displacement of [3H]JNJ-46281222 from human metabotropic glutamate receptor 2 expressed in CHOK1 cell membranes assessed as residence time measured every 30 sec for 120 mins by scintillation proximity assay
In short: (§1)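 For the SPA competition association, CHO-K1_hmGlu2 membranes (20 µg) were pre-coupled 30 min to WGA SPA beads, then mixed with 6 nM [3H]JNJ-46281222, competitor and 1 mM glutamate. Counts were read every 30 s for 120 min at 28°C.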
Target sequence in this assay (Q14416 19-872 limits assumed): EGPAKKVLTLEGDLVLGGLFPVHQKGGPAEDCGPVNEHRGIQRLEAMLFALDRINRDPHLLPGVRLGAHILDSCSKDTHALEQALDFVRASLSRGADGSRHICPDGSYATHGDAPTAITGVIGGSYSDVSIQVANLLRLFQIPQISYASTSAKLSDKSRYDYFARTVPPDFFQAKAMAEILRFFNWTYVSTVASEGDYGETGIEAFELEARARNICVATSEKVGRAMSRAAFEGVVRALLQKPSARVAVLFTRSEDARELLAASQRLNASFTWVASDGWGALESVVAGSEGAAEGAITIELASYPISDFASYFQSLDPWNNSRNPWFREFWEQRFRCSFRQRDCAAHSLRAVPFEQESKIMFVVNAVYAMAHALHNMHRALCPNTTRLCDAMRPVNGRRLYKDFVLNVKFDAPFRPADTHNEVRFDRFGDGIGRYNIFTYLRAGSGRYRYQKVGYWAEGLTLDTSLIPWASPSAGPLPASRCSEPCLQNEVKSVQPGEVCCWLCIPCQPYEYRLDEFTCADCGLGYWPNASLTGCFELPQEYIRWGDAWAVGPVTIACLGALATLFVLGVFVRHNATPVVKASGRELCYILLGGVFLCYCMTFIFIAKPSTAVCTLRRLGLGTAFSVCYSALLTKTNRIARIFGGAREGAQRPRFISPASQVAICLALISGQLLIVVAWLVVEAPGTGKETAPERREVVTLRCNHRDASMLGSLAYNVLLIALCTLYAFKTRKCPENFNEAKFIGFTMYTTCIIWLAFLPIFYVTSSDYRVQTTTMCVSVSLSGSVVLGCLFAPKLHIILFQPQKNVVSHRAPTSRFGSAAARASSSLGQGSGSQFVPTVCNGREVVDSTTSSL

[2] = target: T1, Metabotropic glutamate receptor 2; experiment: Displacement of [3H]JNJ-46281222 from human metabotropic glutamate receptor 2 expressed in CHOK1 cell membranes assessed as dissociation rate constant measured every 30 sec for 120 mins by scintillation proximity assay; in short: as §1
Target sequence in this assay (Q14416 19-872 limits assumed): as above

[3] = target: T1, Metabotropic glutamate receptor 2; experiment: Displacement of [3H]JNJ-46281222 from human metabotropic glutamate receptor 2 expressed in CHOK1 cell membranes assessed as association rate constant measured every 30 sec for 120 mins by scintillation proximity assay; in short: as §1
Target sequence in this assay (Q14416 19-872 limits assumed): as above

[4] = target: T1, Metabotropic glutamate receptor 2; experiment: Positive allosteric modulation of human metabotropic glutamate receptor 2 expressed in CHOK1 cell membranes assessed as increase in glutamate-induced [35S]GTPgammaS binding preincubated for 30 mins followed by [35S]GTPgammaS addition measured after 30 mins by Topcount scintillation counting method; format: functional
Target sequence in this assay (Q14416 whole entry): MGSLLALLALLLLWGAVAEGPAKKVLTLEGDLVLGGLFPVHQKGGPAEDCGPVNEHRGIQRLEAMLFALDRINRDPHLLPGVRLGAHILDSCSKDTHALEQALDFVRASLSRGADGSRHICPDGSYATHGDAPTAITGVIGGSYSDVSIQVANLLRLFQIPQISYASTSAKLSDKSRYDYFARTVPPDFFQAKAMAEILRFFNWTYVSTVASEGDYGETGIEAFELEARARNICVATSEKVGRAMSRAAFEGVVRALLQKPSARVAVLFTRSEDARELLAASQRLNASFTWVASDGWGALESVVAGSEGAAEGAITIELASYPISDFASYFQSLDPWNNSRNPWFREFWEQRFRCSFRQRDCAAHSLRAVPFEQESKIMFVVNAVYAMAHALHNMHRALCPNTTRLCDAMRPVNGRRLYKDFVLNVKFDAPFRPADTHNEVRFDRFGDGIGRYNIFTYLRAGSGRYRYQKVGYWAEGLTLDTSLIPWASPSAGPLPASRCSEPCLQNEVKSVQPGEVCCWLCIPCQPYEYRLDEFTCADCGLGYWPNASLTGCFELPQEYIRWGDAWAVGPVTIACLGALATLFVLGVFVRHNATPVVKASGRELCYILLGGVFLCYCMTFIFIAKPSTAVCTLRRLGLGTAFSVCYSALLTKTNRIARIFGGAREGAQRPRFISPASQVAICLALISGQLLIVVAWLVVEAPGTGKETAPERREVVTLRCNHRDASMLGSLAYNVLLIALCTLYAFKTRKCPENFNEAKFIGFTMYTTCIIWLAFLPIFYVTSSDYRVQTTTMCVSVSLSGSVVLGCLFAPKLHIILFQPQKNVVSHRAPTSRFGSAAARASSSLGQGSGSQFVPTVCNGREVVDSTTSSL

[5] = target: T1, Metabotropic glutamate receptor 2; experiment: Binding affinity to human metabotropic glutamate receptor 2 expressed in CHOK1 cell membranes by scintillation proximity assay
Target sequence in this assay (Q14416 whole entry): as above

[6] = target: T1, Metabotropic glutamate receptor 2; experiment: Displacement of [3H]-JNJ46281222 from human metabotropic glutamate receptor 2 expressed in CHOK1 cell membranes after 60 mins by microbeta counting analysis
Target sequence in this assay (Q14416 whole entry): as above

TIME [1] [h] | K [2] [min⁻¹] | K [3] | EC50 [4] [nM] | Kd [5] [nM] | Ki [6] [nM] | Compound
0.513 | 0.033 | 1.1 ×10⁷ /M/min |  |  |  | O[C@H]1CC[C@H](Nc2ccc(-c3ccn4c(CC5CC5)nnc4c3C(F)(F)F)cc2Cl)CC1
0.183 | 0.091 | 1.7 ×10⁶ /M/min | 631 | 54 | 61.7 | FC(F)(F)c1c(-c2ccc(CNC3CCOCC3)c(Cl)c2)ccn2c(CC3CC3)nnc12
0.24 | 0.069 | 3 ×10⁶ /M/min | 100 | 23.3 | 18.6 | CCc1cc(Oc2ccc(-c3ccn4c(CC5CC5)nnc4c3Cl)cc2F)ccn1
0.228 | 0.073 | 1.7 ×10⁶ /M/min | 87.1 | 42.7 | 53.7 | Fc1cc(-c2ccn3c(CC4CC4)nnc3c2Cl)ccc1Oc1ccnc(C2CC2)c1
0.175 | 0.096 | 2.9 ×10⁷ /M/min | 29.5 | 3.3 | 7.94 | Cc1ccc(Oc2ccc(-c3ccn4c(CC(F)(F)F)nnc4c3Cl)cc2F)c(C)n1
0.22 | 0.076 | 3 ×10⁶ /M/min | 74.1 | 25.2 | 6.46 | CCOCc1nnc2c(Cl)c(-c3ccc(Oc4ccc(C)nc4C)c(F)c3)ccn12
0.185 | 0.09 | 9.8 ×10⁶ /M/min | 56.2 | 9.2 | 7.08 | Cc1cc(Oc2ccc(-c3ccn4c(CC5CC5)nnc4c3C(F)(F)F)cc2F)ccn1
0.197 | 0.084 | 6.7 ×10⁶ /M/min | 33.1 | 12.7 | 3.02 | O[C@H]1CC[C@H](Nc2ccc(-c3ccn4c(CC5CC5)nnc4c3Cl)cc2Cl)CC1
0.175 | 0.095 | 8.3 ×10⁶ /M/min | 64.6 | 11.5 | 10 | Cc1cc(Oc2ccc(-c3ccn4c(CC5CC5)nnc4c3C(F)(F)F)cc2F)cc(C)n1
0.175 | 0.096 | 5.5 ×10⁶ /M/min | 17.4 | 17.4 | 14.8 | Cc1ccc(Oc2ccc(-c3ccn4c(CC5CC5)nnc4c3C)cc2Cl)c(C)n1
0.122 | 0.137 | 8.3 ×10⁶ /M/min | 158 | 16.6 | 11.5 | O[C@H]1CC[C@H](Oc2ccc(-c3ccn4c(CC(F)(F)F)nnc4c3Cl)cc2Cl)CC1
0.193 | 0.086 | 4.6 ×10⁶ /M/min |  |  |  | Cc1c(OCc2cccc(-c3ccc(C(=O)O)cc3)c2)cc2c(c1C)C(=O)C(C1CCCC1)C2 (stereo not drawn)
0.172 | 0.097 | 6.2 ×10⁶ /M/min | 151 | 15.6 | 7.41 | COc1ccc(CNc2ccc(-c3ccn4c(CC5CC5)nnc4c3Cl)cc2)cn1
0.193 | 0.086 | 8.6 ×10⁶ /M/min | 77.6 | 10 | 21.9 | Cc1ccc(Oc2ccc(-c3ccn4c(CC5CC5)nnc4c3C)cc2F)c(C)n1
0.182 | 0.092 | 3.3 ×10⁶ /M/min | 224 | 28.1 | 22.9 | Clc1cc(-c2ccn3c(CC4CC4)nnc3c2Cl)ccc1OC1CCOCC1
0.133 | 0.125 | 1.4 ×10⁷ /M/min | 57.5 | 8.7 | 8.71 | COc1ccc(COc2ccc(-c3ccn4c(CC5CC5)nnc4c3C(F)(F)F)cc2)cn1
0.468 | 0.036 | 1.2 ×10⁷ /M/min | 25.1 | 3 | 1.91 | O[C@H]1CC[C@H](Oc2ccc(-c3ccn4c(CC5CC5)nnc4c3C(F)(F)F)cc2Cl)CC1
0.243 | 0.069 | 3.4 ×10⁷ /M/min | 15.1 | 2 | 3.16 | COc1ccc(CNc2ccc(-c3ccn4c(CC5CC5)nnc4c3C(F)(F)F)cc2)cn1

TIME [1] [h] | K [2] [min⁻¹] | K [3] | EC50 [4] [nM] | Kd [5] [nM] | Ki [6] [nM] | Compound
0.198 | 0.084 | 1.4 ×10⁷ /M/min | 29.5 | 6.1 | 6.76 | Clc1cc(-c2ccn3c(CC4CC4)nnc3c2Cl)ccc1NC1CC1
0.167 | 0.1 | 4.6 ×10⁷ /M/min | 93.3 | 2.2 | 8.91 | CC(C)Nc1ccc(-c2ccn3c(CC4CC4)nnc3c2C(F)(F)F)cc1F
0.237 | 0.07 | 6.5 ×10⁶ /M/min | 28.2 | 10.7 | 25.1 | Cc1ccc(Oc2ccc(-c3ccn4c(CC5CC5)nnc4c3C(C)C)cc2F)c(C)n1
0.198 | 0.086 | 7.7 ×10⁷ /M/min | 30.2 | 1.1 | 3.63 | Fc1cc(-c2ccn3c(CC4CC4)nnc3c2C(F)(F)F)ccc1NC1CC1
0.122 | 0.136 | 7 ×10⁶ /M/min | 148 | 19.5 | 38.9 | Clc1cc(-c2ccn3c(CC4CC4)nnc3c2Cl)ccc1NC1CCOCC1
0.285 | 0.058 | 5.7 ×10⁶ /M/min |  |  |  | O[C@H]1CC[C@@H](Nc2ccc(-c3ccn4c(CC5CC5)nnc4c3C(F)(F)F)cc2Cl)CC1
0.173 | 0.096 | 2.6 ×10⁶ /M/min | 251 | 37.6 | 63.1 | Cc1cc(Oc2ccc(-c3ccn4c(CC5CC5)nnc4c3Cl)cc2F)ccn1
0.137 | 0.121 | 3.6 ×10⁷ /M/min | 17.4 | 3.4 | 3.89 | CC(C)Nc1ccc(-c2ccn3c(CC4CC4)nnc3c2C(F)(F)F)cc1Cl
0.223 | 0.075 | 3.6 ×10⁷ /M/min | 29.5 | 2.1 | 11.7 | CCOCc1nnc2c(C(F)(F)F)c(-c3ccc(Oc4ccc(C)nc4C)c(F)c3)ccn12
0.188 | 0.088 | 7.7 ×10⁷ /M/min | 7.76 | 1.2 | 2.24 | FC(F)(F)c1c(-c2ccc(NC3CC3)c(Cl)c2)ccn2c(CC3CC3)nnc12
0.165 | 0.101 | 5 ×10⁶ /M/min | 224 | 20.3 | 61.7 | CC(C)Nc1ccc(-c2ccn3c(CC4CC4)nnc3c2Cl)cc1F
0.13 | 0.128 | 2.1 ×10⁵ /M/min |  |  |  | Cc1cc(-c2nc(CN3CCNCC3)no2)cc2c1C(=O)N(Cc1ccc(OC(F)(F)F)cc1)C2
0.378 | 0.044 | 6.1 ×10⁶ /M/min | 2.88 | 7.3 | 1.51 | Cc1ccc(Oc2ccc(-c3ccn4c(CC5CC5)nnc4c3C(F)(F)F)cc2Cl)c(C)n1
0.378 | 0.044 | 1.5 ×10⁷ /M/min | 5.89 | 2.9 | 2.04 | COc1ccc(CNc2ccc(-c3ccn4c(CC5CC5)nnc4c3C(F)(F)F)cc2F)cn1
0.295 | 0.056 | 6.9 ×10⁶ /M/min | 97.7 | 8.1 | 32.4 | O[C@H]1CC[C@@H](Oc2ccc(-c3ccn4c(CC(F)(F)F)nnc4c3Cl)cc2Cl)CC1
0.172 | 0.097 | 6.3 ×10⁶ /M/min | 40.7 | 15.3 | 1.95 | Cc1ccc(Oc2ccc(-c3ccn4c(CC5CC5)nnc4c3Cl)cc2F)c(C)n1
0.0967 | 0.173 | 1.1 ×10⁷ /M/min | 40.7 | 16 | 11.7 | COc1ccc(COc2ccc(-c3ccn4c(CC5CC5)nnc4c3C(F)(F)F)cc2F)cn1
